EC50 and Activity data for 1 compound are collected here from ChEMBL document CHEMBL1138474, “Modulation of the transient receptor potential vanilloid channel TRPV4 by 4alpha-phorbol esters: a structure-activity study” (J Med Chem, 2009).

The source made the active and inactive calls. No cut-off for these calls is given here.

In general, EC50 refers to the concentration that produces a half-maximal response.

The target of experiment [1] is Transient receptor potential cation channel subfamily V member 4 (Mus musculus, UniProt Q9EPK8, Y556A). Briefly: Activation of mouse TRPV4 Y556A mutant expressed in HEK293 cells assessed as increase in intracellular calcium concentration. The format is cell-based. The essentials:
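mTRPV4 (wild type or the Y556A, S557A or W586A TM3-4 mutant) in pCAGGS/Ires-GFP was transiently transfected into HEK293 cells and incubated overnight. GFP-positive cells on poly-L-lysine coverslips were loaded with 4 µM Fura-2 AM for 30 min at 37 °C and perfused with Krebs solution (1.5 mM CaCl2, pH 7.4). The 340/380 nm ratio (510 nm emission) gave ∆Fura-2 ratio. EC50 came from a Hill fit, >15 cells, three transfections.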
Background: A change in cytosolic calcium serves as a functional read-out for many receptors and channels.

The target of experiment [2] is Transient receptor potential cation channel subfamily V member 4 (Mus musculus) (UniProt Q9EPK8). Briefly: Activation of mouse wild type TRPV4 expressed in HEK293 cells assessed as increase in intracellular calcium concentration at 0.1 uM. The format is cell-based.
The target in experiment [3] is T1, Transient receptor potential cation channel subfamily V member 3 (Homo sapiens) (UniProt Q8NET8).
T1 sequence (whole entry): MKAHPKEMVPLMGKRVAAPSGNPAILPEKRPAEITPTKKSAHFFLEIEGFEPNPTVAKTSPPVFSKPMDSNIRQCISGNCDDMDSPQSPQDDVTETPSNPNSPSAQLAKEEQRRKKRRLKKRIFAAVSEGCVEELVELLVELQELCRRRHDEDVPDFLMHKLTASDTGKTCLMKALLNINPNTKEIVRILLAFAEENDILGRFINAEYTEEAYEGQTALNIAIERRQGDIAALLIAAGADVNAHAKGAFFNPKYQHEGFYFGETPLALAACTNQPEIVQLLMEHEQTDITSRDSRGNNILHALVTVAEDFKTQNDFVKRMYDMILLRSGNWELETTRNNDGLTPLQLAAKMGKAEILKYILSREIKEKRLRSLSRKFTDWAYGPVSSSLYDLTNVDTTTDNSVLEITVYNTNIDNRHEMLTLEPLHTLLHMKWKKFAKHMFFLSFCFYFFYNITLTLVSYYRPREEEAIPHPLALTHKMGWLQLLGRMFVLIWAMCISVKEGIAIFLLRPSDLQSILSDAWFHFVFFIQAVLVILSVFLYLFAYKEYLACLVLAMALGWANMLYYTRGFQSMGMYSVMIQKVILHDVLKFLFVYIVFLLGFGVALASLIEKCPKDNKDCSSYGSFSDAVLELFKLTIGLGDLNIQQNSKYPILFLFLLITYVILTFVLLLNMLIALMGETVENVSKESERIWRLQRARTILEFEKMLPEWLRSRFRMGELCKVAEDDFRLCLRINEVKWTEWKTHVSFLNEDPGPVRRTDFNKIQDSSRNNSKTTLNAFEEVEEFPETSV
Briefly: Activation of TRPV3 expressed in HEK293 cells assessed as increase in intracellular calcium concentration. The class given is cell-based. An outline of the steps:
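HEK293 cells grown in DMEM with 10% human serum at 37 °C/10% CO2 and transfected with the TRPV channel. Cells were loaded with 4 µM Fura-2 AM for 30 min at 37 °C and perfused with Krebs buffer (1.5 mM CaCl2, pH 7.4). Read-out is single-cell 340/380 nm fura-2 ratio imaging against nontransfected cells.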

For experiment [4], the target named is Transient receptor potential cation channel subfamily V member 4 (Mus musculus) (UniProt Q9EPK8). Put plainly: Activation of mouse wild type TRPV4 expressed in HEK293 cells assessed as outward-inward rectifying current density at 500 nM at a holding potential of 100 mV by whole cell patch-clamp assay in presence of calcium. The class given is cell-based. An outline of the steps: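 Whole-cell patch clamp was run on mTRPV4-transfected HEK293 cells using ramps from -100 to +100 mV. Bath (mM): 150 NaCl, 6 CsCl, 1 MgCl2, 5 CaCl2, 10 glucose, 10 HEPES, pH 7.4. Pipette (mM): 20 CsCl, 100 aspartate, 1 MgCl2, 10 HEPES, 4 Na-ATP, 10 BAPTA, free Ca2+ buffered to 200 nM, pH 7.4. Agonist was added to the bath. Five cells, >2 transfections.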
On the technique in general: Patch clamp records ionic current or voltage across a cell membrane.

The target is the same in experiment [5]. Put plainly: Agonist activity at mouse wild type TRPV4 expressed in HEK293 cells assessed as increase in intracellular calcium measured by fura-2 fluorescence ratio. The format is functional, cell-based. The essentials:
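Mouse TRPV4 (pCAGGS/Ires-GFP) transiently transfected into HEK293 cells, incubated overnight, then seeded on poly-L-lysine coverslips. GFP-positive cells loaded with 4 µM Fura-2 AM for 30 min at 37 °C and perfused with Krebs (pH 7.4). ΔFura-2 ratio taken as (Rt−R0)/R0 at the maximal response. EC50 from a Hill fit over >15 cells from three transfections, mean ± SEM.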

For experiment [6], the system named is Transient receptor potential cation channel subfamily V member 4 (Mus musculus), Q9EPK8 [Y556A]. Put plainly: Agonist activity at mouse TRPV4 Y556A mutant expressed in HEK293 cells assessed as increase in intracellular calcium measured by fura-2 fluorescence ratio. The format is functional, cell-based. The essentials: (§1)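 HEK293 cells transiently transfected with W586A or Y556A mouse TRPV4 mutants alongside wild type. Dose-response by single-cell fura-2 Ca2+ imaging, read as ΔFura-2 ratio. More than 15 cells per point from three independent transfections. Hill fit used, significance set at p < 0.05.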

The test system of experiment [7] is Transient receptor potential cation channel subfamily V member 4 (Mus musculus), Q9EPK8 [W586A]. Put plainly: Agonist activity at mouse TRPV4 W586A mutant expressed in HEK293 cells assessed as increase in intracellular calcium measured by fura-2 fluorescence ratio. The class given is functional, cell-based. An outline of the steps:
as §1

For experiment [8], the target named is Transient receptor potential cation channel subfamily V member 4 (Mus musculus) (UniProt Q9EPK8). Put plainly: Activation of mouse wild type TRPV4 expressed in HEK293 cells assessed as increase in intracellular calcium concentration at 500 nM.

Transient receptor potential cation channel subfamily V member 4 (Mus musculus), sequence (Q9EPK8 whole entry): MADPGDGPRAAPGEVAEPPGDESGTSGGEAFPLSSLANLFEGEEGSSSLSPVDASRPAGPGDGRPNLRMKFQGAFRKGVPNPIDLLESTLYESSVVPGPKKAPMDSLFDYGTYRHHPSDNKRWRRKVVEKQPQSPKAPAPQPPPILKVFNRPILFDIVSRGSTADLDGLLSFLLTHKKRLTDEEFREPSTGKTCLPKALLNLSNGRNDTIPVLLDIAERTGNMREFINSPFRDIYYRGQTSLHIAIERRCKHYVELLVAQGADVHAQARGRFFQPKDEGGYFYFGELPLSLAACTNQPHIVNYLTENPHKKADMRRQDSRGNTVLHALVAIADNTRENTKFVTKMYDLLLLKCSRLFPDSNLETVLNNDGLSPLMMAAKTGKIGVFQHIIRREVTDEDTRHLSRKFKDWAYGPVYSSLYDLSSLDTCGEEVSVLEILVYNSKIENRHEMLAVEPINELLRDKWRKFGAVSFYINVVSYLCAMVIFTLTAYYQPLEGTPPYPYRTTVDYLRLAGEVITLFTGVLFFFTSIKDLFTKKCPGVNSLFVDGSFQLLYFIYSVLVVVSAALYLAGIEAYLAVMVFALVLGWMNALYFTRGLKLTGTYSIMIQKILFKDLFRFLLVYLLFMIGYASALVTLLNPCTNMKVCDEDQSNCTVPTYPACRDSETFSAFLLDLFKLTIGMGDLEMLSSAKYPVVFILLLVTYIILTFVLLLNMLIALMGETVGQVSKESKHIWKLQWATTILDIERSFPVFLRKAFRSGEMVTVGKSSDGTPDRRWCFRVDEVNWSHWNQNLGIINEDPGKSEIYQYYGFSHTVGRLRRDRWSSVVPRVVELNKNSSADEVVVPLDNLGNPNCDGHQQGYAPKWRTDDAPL
Transient receptor potential cation channel subfamily V member 4 (Mus musculus), Q9EPK8 [W586A], sequence (Q9EPK8 whole entry W586A): as the sequence (Q9EPK8 whole entry) above, with W586A counted along it
Transient receptor potential cation channel subfamily V member 4, sequence (Q9EPK8 whole entry Y556A, the tested form may be a part): as the sequence (Q9EPK8 whole entry) above, with Y556A counted along it
Transient receptor potential cation channel subfamily V member 4 (Mus musculus), Q9EPK8 [Y556A], sequence (Q9EPK8 whole entry Y556A): as the sequence (Q9EPK8 whole entry) above, with Y556A counted along it

For the compound `CCCCCCCCCC(=O)O[C@@H]1[C@@H](C)[C@]2(O)[C@@H]3C4C([C@H]2[C@@H]2C(C)(C)[C@]12OC(=O)CCCCCCCCC)C1(CO)C[C@H]3C(=O)C41C` (stereo partly drawn), the EC50 in experiment [1] is 9.36 µM. In addition, the result in experiment [2], in experiment [5], in experiment [6], in experiment [7] and in experiment [8] was Active. Also, the result in experiment [3] was inactive. The Activity in experiment [4] was 505.
